Columns and labels:
Format in all cases: functional
Conditions in all cases: Homo sapiens
Malme-3M = assay: Tested in vitro for cytotoxicity in MALME-3M
Procedure, shortened: (§1)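 Compounds dissolved in DMSO, then diluted 500-fold into aqueous medium. The resulting aqueous solutions or suspensions were added to the cultured human tumour cell lines, and the cells were exposed for 48 h. Growth was read colorimetrically in one of two ways: a metabolic assay in which viable cells reduce a tetrazolium salt to a formazan dye, or a protein stain for total cellular protein.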

A549 = assay: Tested in vitro for cytotoxicity in A549/ATCC cell lines; procedure, shortened: as §1
SF-268 = assay: Tested in vitro for cytotoxicity in SF-268 cell lines; procedure, shortened: as §1
COLO 205 = assay: Tested in vitro for cytotoxicity in COLO 205 cell lines; procedure, shortened: as §1
DMS-114 = assay: Tested in vitro for cytotoxicity in DMS114 cell lines; procedure, shortened: as §1
IGROV-1 = assay: Tested in vitro for cytotoxicity in IGROV1 cell lines; procedure, shortened: as §1
CCRF-CEM = assay: Tested in vitro for cytotoxicity in CCRF-CEM cell lines; procedure, shortened: as §1
CAKI-1 = assay: Tested in vitro for cytotoxicity in CAKI-1 cell lines; procedure, shortened: as §1

SMILES	GI50 (Malme-3M)	GI50 (A549)	GI50 (SF-268)	GI50 (COLO 205)	GI50 (DMS-114)	GI50 (IGROV-1)	GI50 (CCRF-CEM)	GI50 (CAKI-1)
COC(=O)C[n+]1ccc2c(C)c3[nH]c4ccccc4c3c(C)c2c1	> 100 µM	> 100 µM	12.8 µM	> 100 µM	> 100 µM	> 100 µM	> 100 µM	
COCN1C=Cc2c(c(C)c3c([nH]c4ccccc43)c2C)C1	8.87 µM	5.06 µM	8.02 µM	8.68 µM	10.4 µM	5.88 µM	4.98 µM	11.1 µM

From ChEMBL document CHEMBL1127574, “Design and synthesis of ellipticinium salts and 1,2-dihydroellipticines with high selectivities against human CNS cancers in vitro” (1994)
